Assay outcomes (PubChem BioAssay)
Compounds with a hit are over-represented: about 3.8% of the library has one in this group of screens.
KCNK3 block: human KCNK3 channel inhibitors, primary screen, CHO cells, FluxOR thallium flux, B-score; 0.84% of 340,000 active; AID 602410, 2012; Potassium channel subfamily K member 3 (Homo sapiens), O14649; FluxOR fluorescence; stronger effect = lower value; B-score at 10 µM;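 active = B-score under library mean minus 4 SD, starting fluorescence ratio at most library mean plus 5 SD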;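 also: more negative B-score means stronger inhibition of thallium flux through KCNK3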
KCNK9 block: KCNK9 potassium channel inhibitors, primary screen, HEK293 cells, thallium flux; Potassium channel subfamily K member 9 (Homo sapiens), Q9NPC2; FluxOR thallium flux fluorescence; stronger effect = lower value; B-score at 10 µM; 1.2% of 310,000 active;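 active = ratio B-score over 3 SD below the library mean, with starting fluorescence within 5 SD of its mean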;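 also: negative B-score means less thallium flux so channel inhibition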
KCNQ1 block: inhibitors of human KCNQ1 channel, primary screen, cell-based, thallium flux, high-throughput. Potassium voltage-gated channel subfamily KQT member 1 (Homo sapiens), P51787. CHO-K1 KCNQ1, FluxOR thallium flux fluorescence; stronger effect = higher value. B-score at 10 µM. 1.3% of 310,000 active. AID 2642, 2010;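 active = compounds whose thallium flux B-score, printed positive for inhibition, exceeds three library SD while starting fluorescence stays within three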;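 also: channel opened by potassium depolarization with thallium stimulus after 20 min compound exposure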
KCNQ1 pot: potentiators or activators of KCNQ1 channel, primary screen, cell-based, thallium flux, high-throughput | CHO-K1 KCNQ1, thallium flux FluxOR fluorescence; stronger effect = higher value | B-score at 10 µM | 0.35% of 310,000 active;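 active = fluorescence ratio B-score, a plate-corrected score, at least three library SD, with initial intensity B-score within 5 SD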
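Doses: Single concentration per compound, DMSO matched to controls | Test system: KCNQ1-transfected CHO-K1 cells | Timing: 90 min dye loading and 20 min compound exposure, both at room temperature | Measured by: Kinetic FluxOR thallium fluorescence, 10-s 1-Hz baseline, 110-s post-stimulus read | Medium: Assay buffer with matched DMSO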
hERG rescue: hERG rescue from dofetilide block, primary screen, cell-based, CHO-hERG, FluxOR thallium flux, dofetilide IC70 | dofetilide IC70 present | activation (rescue from dofetilide block), less the hit threshold, % at 10 µM | 0.51% of 310,000 active;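 active = activation above the mean of controls blocked by dofetilide plus 5 SD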;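 also: thallium influx through hERG after potassium depolarization seen as dye fluorescence rise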
Target sequence (Q12809 whole entry, looked up): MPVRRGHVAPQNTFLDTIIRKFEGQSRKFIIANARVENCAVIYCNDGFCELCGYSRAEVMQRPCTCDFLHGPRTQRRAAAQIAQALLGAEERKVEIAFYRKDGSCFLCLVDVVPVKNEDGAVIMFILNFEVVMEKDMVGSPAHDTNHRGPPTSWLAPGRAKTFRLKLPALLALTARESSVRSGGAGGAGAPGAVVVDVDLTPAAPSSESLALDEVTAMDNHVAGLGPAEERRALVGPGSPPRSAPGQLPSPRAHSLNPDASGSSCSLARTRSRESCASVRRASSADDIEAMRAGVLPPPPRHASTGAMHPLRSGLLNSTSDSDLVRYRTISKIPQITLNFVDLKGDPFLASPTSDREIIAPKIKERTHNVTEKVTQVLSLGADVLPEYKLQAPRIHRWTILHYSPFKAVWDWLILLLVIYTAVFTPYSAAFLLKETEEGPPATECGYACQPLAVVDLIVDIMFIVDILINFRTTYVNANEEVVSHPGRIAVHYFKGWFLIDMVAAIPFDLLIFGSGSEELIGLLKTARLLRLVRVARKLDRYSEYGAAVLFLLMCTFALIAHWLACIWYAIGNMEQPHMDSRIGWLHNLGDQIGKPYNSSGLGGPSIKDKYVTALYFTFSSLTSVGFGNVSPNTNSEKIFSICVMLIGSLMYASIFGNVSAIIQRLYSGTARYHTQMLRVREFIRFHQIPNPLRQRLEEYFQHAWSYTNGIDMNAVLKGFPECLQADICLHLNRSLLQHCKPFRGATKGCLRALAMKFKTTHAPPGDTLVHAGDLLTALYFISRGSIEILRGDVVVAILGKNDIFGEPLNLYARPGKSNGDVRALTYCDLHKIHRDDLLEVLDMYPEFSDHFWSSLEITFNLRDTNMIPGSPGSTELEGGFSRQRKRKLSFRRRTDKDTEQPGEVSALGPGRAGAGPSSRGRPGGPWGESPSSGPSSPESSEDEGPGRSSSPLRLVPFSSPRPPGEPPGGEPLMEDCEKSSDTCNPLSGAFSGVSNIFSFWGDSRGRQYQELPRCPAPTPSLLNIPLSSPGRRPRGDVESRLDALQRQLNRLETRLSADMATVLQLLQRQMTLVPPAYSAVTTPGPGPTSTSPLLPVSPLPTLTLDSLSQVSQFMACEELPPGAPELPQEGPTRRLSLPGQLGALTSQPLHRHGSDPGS
Kir21 inh: inhibitors of mouse Kir2.1 inward-rectifier potassium channel. Inward rectifier potassium channel 2 (Mus musculus), P35561. HEK293-Kir2.1, FluxOR thallium flux fluorescence; stronger effect = lower value. B-score at 10 µM. 0.85% of 310,000 active;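 active = fluorescence ratio B-score at or below minus 3 SD of library scores, with starting-brightness B-score within 2 SD, cut at about -4.2 in these data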;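 also: channel flux triggered by added potassium and thallium sulfate stimulus; B-score of peak minus minimum fluorescence over baseline after thallium stimulus; more negative B-score means stronger Kir2.1 block with less thallium influx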
KCNK9 block conf: KCNK9 potassium channel inhibitors, confirmation, HEK293 cells, thallium flux, duplicate. shares compounds with KCNK9 block. FluxOR thallium flux fluorescence. inhibition, % at 10 µM. 43% of 4,900 active. AID 492992, 2010;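 active = thallium signal inhibited by more than 5 SD of the compound-free buffer control wells, on both duplicate plates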;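 also: 0% = assay buffer control wells without compound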
Kir21 sel: mouse Kir2.1 channel inhibition, confirmation, selectivity assay for KCNK9 modulator project, cell-based, HEK293, thallium flux | shares compounds with KCNK9 block | inhibition, % at 10 µM | 4% of 4,900 active | Kir2.1 cells, FluxOR thallium flux fluorescence;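 active = thallium signal drop more than 5 SD beyond the mean of the no-compound control wells, seen in both duplicate plates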;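 also: signal is fluorescence rise after thallium addition divided by baseline fluorescence; plate controls were assay buffer only for no effect and full block by chlorpromazine control for full effect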
HEK293 Tl ctr: thallium flux in non-induced HEK293 cells, confirmation, counter-screen for KCNK9 inhibitor project, cell-based, second counter screen, non-induced KCNK9-HEK293. FluxOR thallium flux. shares compounds with KCNK9 block. 40% of 4,900 active. inhibition, % at 10 µM;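 active = thallium signal drop beyond 5 SD of the untreated control mean, on both duplicate plates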;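 also: plate controls were buffer only IC0 wells for no effect and SID17386958 at its maximal inhibitory level for full effect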
Active calls of the source: *; i = inactive; · = no result given.

SMILES	KCNK3 block	KCNK9 block	KCNQ1 block	KCNQ1 pot	hERG rescue	Kir21 inh	KCNK9 block conf	Kir21 sel	HEK293 Tl ctr
CCOc1ccccc1/C=C/c1onc(C)c1S(=O)(=O)N1CCC(C(=O)NC(C)C)CC1	i	i	i	i	-4	1.1	·	·	·
CC1CN(S(=O)(=O)c2ccc(C(=O)Nc3nnc(-c4ccc5c(c4)CCCC5)o3)cc2)CC(C)O1 (configuration not stated)	i	i	i	i	-9	1.4	i	i	i
COc1ccc(-c2csc(NC(=S)NC(=O)c3cc4ccccc4o3)n2)cc1Br	i	i	i	i	0	1.2	·	·	·
CC(=O)N1CCCC(C(=O)c2ccc3c4c(cccc24)CC3)C1 (configuration not stated)	i	i	i	i	-10	0.98	i	i	i
Cc1cc(O)c(NC(=O)c2cc([N+](=O)[O-])ccc2Cl)cc1C	i	-14*	i	i	-17	-0.73	62%*	i	i
COc1cc(/C=C2\SC(=S)N(NS(=O)(=O)c3ccc(C)cc3)C2=O)cc(OC)c1OC	i	i	i	i	-13	-0.01	i	i	i
COc1ccc2[nH]c3c(c2c1)CCN1C(=O)C(CC(=O)NC/C=C(\C)CCC=C(C)C)C[C@H](C(=O)N(C(C)C)C(C)C)[C@@]31C (some centres not stated)	i	·	·	·	·	·	·	·	·
Cc1cc(C)n(-c2ccc(C(=O)N3CCN(c4ccccn4)CC3)cc2)n1	i	·	·	·	·	·	·	·	·
CN(C)c1ccc(-c2c(-c3ccc4c(c3)OCO4)noc2-c2ccsc2)cn1	i	-8.7*	i	i	-19	-1.4	50%*	i	47%*
O=C(c1cc(F)ccc1F)C1CCCN(C(=O)c2ccc3nccnc3c2)C1 (configuration not stated)	i	i	i	i	-12	1	·	·	·
c1ccc(Sc2ncnc3ccccc23)cc1	i	i	i	i	-9	0.02	·	·	·
COc1ccc(C(C)=O)cc1CSc1nc2ccccc2c(=O)n1-c1ccccc1	i	i	i	i	-7	0	·	·	·
Cn1c(CC(=O)Nc2ccccc2)c(Sc2ccccc2)c2ccccc21	i	i	i	i	-10	0.03	i	i	i
COc1ccc(-c2nn(-c3ccccc3F)cc2CNCCn2nc(C)cc2C)cc1	i	i	i	i	-16	-0.98	i	i	i
COC1CCCCC1Nc1cccc(SC)c1 (configuration not stated)	i	i	i	i	-2	-0.28	i	i	i
Cc1cc(C)c2nc(N(CCN(C)C)C(=O)c3ccc4ccccc4c3)sc2c1	i	i	i	i	-11	1.3	i	i	i
CC(=O)Nc1ccc(OS(=O)(=O)c2ccc(C)cc2C)cc1	i	i	i	i	-10	-1.5	·	·	·
COc1cc(Br)ccc1NC(=O)c1ccccc1-c1ccccc1C(=O)O	i	i	i	i	-8	-0.13	·	·	·
c1ccc(CN2CCN(c3nc(-c4ccccc4)nc4ccccc34)CC2)cc1	i	-17*	i	i	-9	0.9	34%*	i	28%*
CC1CCCN(CCOCCOc2ccc(Br)cc2Cl)C1 (configuration not stated)	i	i	i	i	-10	-1.3	·	·	·
